Insulin prom up: insulin promoter activators in MIN6 cells, imaging, high-content screening, mouse beta cells; MIN6 insulin promoter-GFP reporter; hits give high values; z-score at 5 µM; AID 1625, 2009; 0.3% of 190,000 active;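 active = z-score above 3 at 5 µM with at least 500 cells counted in the well; inconclusive = wells under 500 cells, flagged as cytotoxic or low count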
HSV augment: enhancers of HSV replication in host cells, fold increase, host cell viability; HSV replication augmentation in cells; maximum fold increase; AID 1956, 2009; 0.005% of 220,000 active; in the data active = maximum fold increase above about 1.5; inconclusive = no clear call, values can overlap the other calls; tested in PC3 cells
Dynein transport: inhibitors of GR-EGFP nuclear translocation, primary screen, dynein cargo transport inhibitor project, imaging, high-content, 3617.4 mouse cells. test concentration mostly 20 µM; stimulated with dexamethasone, 1 µM; hits give low values. z-score, hits read low. 0.47% of 220,000 active. AID 1381, 2008;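 active = plate z-score of nuclear minus cytoplasmic receptor signal below a set negative limit, without overly bright fluorescence or cell loss, cut at about -3.5 in these data, passing the limit was not always enough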;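 also: z-score of nuclear minus cytoplasmic ring GR-EGFP intensity difference per well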
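Also added: dexamethasone, 1.0 µM final. Medium: tet-free, stripped-serum medium. Detection: fixed, Hoechst-stained cells imaged at 10x for EGFP. Read-out: nuclear-to-cytoplasmic GR-EGFP distribution per well. Times: induction 48 h, compound 1 h, agonist 30 min.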
Furin inh: human furin inhibitors, primary screen, biochemical, fluorescence intensity; purified furin, fluorogenic substrate cleavage; inhibition, % at 20 µM or 30 µM; 0.061% of 220,000 active; AID 463115, 2010; in the data active = inhibition above about 25%
Target sequence (P09958 108-714 limits assumed): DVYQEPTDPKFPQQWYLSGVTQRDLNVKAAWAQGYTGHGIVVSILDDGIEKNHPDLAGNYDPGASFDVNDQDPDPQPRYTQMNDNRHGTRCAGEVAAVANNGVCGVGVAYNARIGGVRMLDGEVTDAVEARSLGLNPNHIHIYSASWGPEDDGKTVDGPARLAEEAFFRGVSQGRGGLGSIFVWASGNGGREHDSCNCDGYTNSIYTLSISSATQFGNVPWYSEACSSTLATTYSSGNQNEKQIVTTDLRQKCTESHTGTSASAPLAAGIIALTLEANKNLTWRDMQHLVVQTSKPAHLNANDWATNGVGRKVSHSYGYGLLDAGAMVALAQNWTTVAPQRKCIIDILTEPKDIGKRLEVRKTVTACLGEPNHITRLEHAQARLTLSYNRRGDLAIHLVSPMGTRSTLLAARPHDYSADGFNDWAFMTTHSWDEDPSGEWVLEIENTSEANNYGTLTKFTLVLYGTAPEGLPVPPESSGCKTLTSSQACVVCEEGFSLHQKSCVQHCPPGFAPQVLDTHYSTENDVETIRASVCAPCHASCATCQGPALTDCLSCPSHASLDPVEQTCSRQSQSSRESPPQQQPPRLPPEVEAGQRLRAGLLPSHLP
Autophagy HCS: autophagy modulators in MEF cells, primary screen, imaging, high-content, MEF GFP-LC3; calls only at 10 µM (by protocol); 0.98% of 190,000 active; MEF GFP-LC3 puncta imaging; test concentration mostly 10 µM;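 active = percentage of spot-positive cells more than 3 SD above its plate mean, without a fluorescence outlier flag or 80% toxicity; inconclusive = no clear call, values can overlap the other calls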
INS promoter inh: inhibitors of insulin promoter-driven GFP, primary screen, imaging, TRM-6 cells (human fetal islet line), eGFP reporter, cell count; reporter expression induced with tamoxifen; inhibition, % at 2 µM; 0.9% of 130,000 active; AID 1273, 2008;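 active = inhibition above the mean plus 3 SD, with well images judged a real hit on visual review, cut at about 60% in these data, passing the limit was not always enough; inconclusive = inhibition over the cutoff but images rejected on review; inactive = inhibition not above the cutoff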
Numbers stand for hits; . = inactive; ? = inconclusive; / = no result shown; + = active, no number. An excerpt weighted towards active compounds, which were near 2% of everything screened.

SMILES | Insulin prom up | HSV augment | Dynein transport | Furin inh | Autophagy HCS | INS promoter inh
C=CCSc1nccc(-c2nn(-c3ccc(C)cc3)ccc2=O)n1 | . | . | . | . | + | .
C[C@]12CC[C@@H]3c4ccc(OC(=O)c5ccccc5)cc4CC[C@H]3[C@@H]1CC[C@@H]2O | / | . | . | . | + | .
Cc1ccc(CNC(=O)Cn2cccc2C(=O)c2ccccc2C)cc1 | . | . | . | . | . | /
COc1cccc(-n2c([S-])c(C(=O)Nc3ccc(C(F)(F)F)cc3)[n+]3ccccc23)c1 | . | . | . | . | . | /
COc1ccc(C2=CC(=O)C=CC2=O)cc1 | . | . | -6.3 | . | / | /
CCCCCc1nc2sc3c(c2c(=O)n1NC(=O)c1ccc([N+](=O)[O-])cc1)CC(C)(C)OC3 | . | . | . | . | . | .
Cc1cc(NCCN2CCOCC2)n2nc(C)c(-c3ccc(Cl)cc3)c2n1 | . | . | . | . | + | .
CC(C)CNc1nc(Oc2ccc(=O)[nH]n2)nc(N2CCOCC2)n1 | . | . | . | . | . | /
COc1ccc(OC)c(-n2c(SCC(=O)N3CCc4ccccc43)nc3c(c2=O)SCC3)c1 | . | . | . | . | . | 70.0
O=C(c1ccc(Br)o1)N1CCN(c2ccccc2F)CC1 | . | . | . | . | + | .
Cc1c(-n2c(SCC(N)=O)nc3ccccc3c2=O)c(=O)n(-c2ccccc2)n1C | . | . | . | . | . | /
N#Cc1c(Cl)nsc1NC(=O)c1ccccc1 | . | . | . | . | + | .
COC(=O)c1cc(C(=O)Nc2ccc(S(=O)(=O)NC(C)(C)C)cc2)cc([N+](=O)[O-])c1 | . | . | . | . | . | .
Nc1cc(=O)[nH]c(=O)n1Cc1ccco1 | . | . | . | 25.9 | . | .
COc1cc(C(=O)NCCN2C(=O)S/C(=C\c3ccc(F)cc3)C2=O)ccc1OCC(=O)N1CCOCC1 | . | . | . | . | / | /
Cc1ccccc1OCC(=O)OC1CCN(C)CC1 | 8.59 | . | . | . | . | .
O=C1c2ccccc2C(=O)N1c1cccc(-c2nc3ccccc3o2)c1 | . | . | . | . | . | .
O=[N+]([O-])c1cccc(NC2=NCCC2)c1 | . | . | . | . | . | .
O=C(c1cc([N+](=O)[O-])ccc1N1CCCC1)N1CCCC1 | 3.06 | . | . | . | . | .
CCOC(=O)c1cc(C)sc1/N=C/C1=C(O)CCCC1=O | . | . | . | 36.4 | . | .
O=C(CCN1CCCCCC1)c1ccccc1 | . | . | . | . | . | .
COc1ccc2c(CC(=O)Nc3ccc(OC)nc3)coc2c1 | . | . | . | . | + | .
Nc1ccnn1Cc1ccncc1 | . | . | . | . | . | /
O=C(O)C1CCCN1S(=O)(=O)c1cccc2nsnc12 (stereo not given) | . | . | . | . | . | .
O=C(COc1ccc(Cl)cc1)NCc1nnc(SCC(=O)NC2CCCCC2)o1 | 3.28 | . | . | . | . | .
SMILES | Insulin prom up | HSV augment | Dynein transport | Furin inh | Autophagy HCS | INS promoter inh
Cc1c(N=C2N=C(NC(=O)c3cccs3)c3ccccc32)c(=O)n(-c2ccccc2)n1C | / | / | . | . | + | /
CCOc1cccc(C(=O)Nc2cccc(-c3nnc(-c4ccc(C)cc4)o3)c2)c1 | . | . | . | . | + | .
Cc1cc(NC(=O)C23CC4CC(CC(C4)C2)C3)n[nH]1 | . | . | . | . | . | /
COc1ccc(C(=O)CCN2CCCCCC2)cc1 | . | . | . | . | . | .
CCS(=O)(=O)N1Cc2ccccc2CC1C(=O)OCC(=O)Nc1ccc(C)cc1 (stereo not given) | 5.05 | . | . | . | . | .
COc1ccc(N(C)C(=O)c2oc(=O)c3ccccc3c2-c2ccccc2)c(OC)c1 | . | . | . | . | / | /
C/C(=N/NC(=O)c1cc(-c2ccc(Br)s2)[nH]n1)c1ccco1 | . | . | . | . | . | /
Cc1cc(S(=O)(=O)Nc2ccc3ccccc3c2)c(C)s1 | . | . | . | . | . | .
O=C(Nc1nnc(C2CC2)s1)c1ccc(Cl)c(S(=O)(=O)N2CCc3ccccc3C2)c1 | . | . | . | . | . | 60.0
CNC(=S)/N=C/NOCc1ccc(Cl)cc1Cl | . | . | . | . | + | .
COC(=O)c1c(-c2ccc(OC)c(OC)c2)csc1N | . | . | . | . | . | 80
CCOC(=O)c1cn(-c2ccc(F)c(F)c2)c2c(F)c(F)c(F)c(F)c2c1=O | . | / | . | . | . | /
CCOc1ccccc1CNC(=O)CCCc1cn(C)c2ccccc12 | . | / | . | . | + | .
COC(=O)c1c(-c2cccc(OC)c2)csc1N | / | . | . | . | . | /
CCOC(=O)CC(NC(=O)CCc1c(C)nc2ncnn2c1C)c1ccc(OC(C)C)cc1 (stereo not given) | . | . | . | . | . | /
Cc1ccsc1/C=N/NC(=O)c1cccnc1 | . | . | . | . | / | /
Cc1cccc(/C=N/Nc2cc(N3CCOCC3)nc(N3CCOCC3)n2)c1 | . | . | . | . | + | .
CCCC(=O)c1c(C)c2ccccc2n1C | 3.01 | . | . | . | . | .
Cc1ccc(C(C(=O)NCc2ccco2)N(C(=O)CNC(=O)c2cccs2)c2c(C)cccc2C)cc1 (stereo not given) | . | . | . | . | . | /
Cc1cccc(N/C=C/c2onc(C)c2[N+](=O)[O-])c1 | . | . | . | . | + | .
O=C(CSc1ccc2nnc(-c3ccccn3)n2n1)NCc1ccco1 | . | . | . | . | + | /
CCOc1ccccc1N(CC(=O)Nc1ccc2c(c1)OCCO2)S(C)(=O)=O | . | . | . | . | . | 81.8
O=C(Nc1nccs1)c1cc2sccc2n1Cc1ccc(Cl)cc1 | . | . | . | . | + | /
Cc1cc(NCCCCO)n2c(nc3ccccc32)c1C#N | . | . | . | . | . | .
CC(C)(C)c1ccc(N/N=C(\C#N)S(=O)(=O)C(C)(C)C)cc1 | . | . | . | . | . | .
O=C(NCc1ccc(Cl)cc1)C(=O)NCC1OCCN1C(=O)c1ccc(Cl)cc1 (stereo not given) | / | . | . | . | . | 69
COc1ccccc1CN1CCNC(=O)C1CC(=O)NCCc1cnccn1 (stereo not given) | . | . | . | . | . | /
